In ChEMBL document CHEMBL1143881, “Sulfonamidolactam inhibitors of coagulation factor Xa” (Bioorg Med Chem Lett, 2008) one finds Ki, Selectivity ratio and PT data, which are given here for 21 compounds.

Broadly, the Ki is a measure of affinity in units of concentration, obtained from inhibition or displacement.

Sequence of Coagulation factor X (P00742 41-179 limits assumed): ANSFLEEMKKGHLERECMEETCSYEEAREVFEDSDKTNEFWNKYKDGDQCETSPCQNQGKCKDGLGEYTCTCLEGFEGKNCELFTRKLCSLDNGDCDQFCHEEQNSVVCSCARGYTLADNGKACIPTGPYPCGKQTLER
Sequence of Coagulation factor X (P00742 235-488 limits assumed): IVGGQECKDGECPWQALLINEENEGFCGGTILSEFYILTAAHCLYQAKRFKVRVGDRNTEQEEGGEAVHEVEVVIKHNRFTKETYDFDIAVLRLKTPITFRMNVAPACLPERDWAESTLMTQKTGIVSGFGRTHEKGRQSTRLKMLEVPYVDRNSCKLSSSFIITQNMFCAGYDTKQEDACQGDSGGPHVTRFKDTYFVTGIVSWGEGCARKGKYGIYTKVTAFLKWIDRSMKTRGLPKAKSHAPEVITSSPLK

In the first assay the target is Coagulation factor X (Homo sapiens, UniProt P00742). Briefly: Inhibition of human factor 10a. In a few lines:
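Inhibition constant (Ki) measured against purified human factor Xa; each value is the average of two independent experiments (n = 2).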
Consider `CS(=O)(=O)c1ccccc1-c1ccc(N2CCCC(NS(=O)(=O)c3cnc4ccccc4c3)C2=O)c(F)c1` (stereo not given), for which the affinity, expressed as Ki, was 28 nM.

In turn, `CN(C)CCN(C)C(=O)CN(C1CCCN(c2ccc(-n3ccccc3=O)cc2F)C1=O)S(=O)(=O)c1cc2ccc(Cl)nc2s1` (stereo not given) showed a Ki of 0.013 nM. This Ki is about 2200-fold lower than that of the compound before.

In the case of `COc1ccc(S(=O)(=O)NC2CCCN(c3ccc(-c4ccccc4S(C)(=O)=O)cc3F)C2=O)cc1` (stereo not given), the inhibition constant Ki was 53 nM. Compared with the last compound, the Ki is about 4100-fold higher.

For the compound `CN(C)CCN(C)C(=O)CN(C1CCCN(c2ccc(N3CCCCC3=O)cc2F)C1=O)S(=O)(=O)c1ccc2cc(Cl)ccc2c1` (stereo not given), the Ki turned out to be 1.7 nM.

The compound `CS(=O)(=O)c1ccccc1-c1ccc(N2CCCC(NS(=O)(=O)c3ccccc3)C2=O)c(F)c1` (stereo not given) gave a Ki of 370 nM.

Compound `CN(C)Cc1nccn1-c1ccc(N2CCCC(NS(=O)(=O)c3ccc4cc(Cl)ccc4c3)C2=O)c(F)c1` (stereo not given) showed a Ki of 2.4 nM.

On to `CN(C)CCN(C)C(=O)CN(C1CCCN(c2ccc(-n3ccccc3=O)cc2F)C1=O)S(=O)(=O)c1ccc2cc(Cl)ccc2c1` (stereo not given), for which the Ki is 0.02 nM.

In turn, `O=C1C(NS(=O)(=O)c2ccc3cc(Cl)ccc3c2)CCCN1c1ccc(-c2ccncc2)cc1F` (stereo not given) showed a Ki of 28 nM. This Ki lies about 1400-fold higher than the previous one.

In turn, `CS(=O)(=O)c1ccccc1-c1ccc(N2CCCC(NS(=O)(=O)c3cccc4ccc(Cl)cc34)C2=O)c(F)c1` (stereo not given) registered a Ki of 18 nM.

Regarding `Cc1c(S(=O)(=O)NC2CCCN(c3ccc(-c4ccccc4S(C)(=O)=O)cc3F)C2=O)sc2ccc(Cl)cc12` (stereo not given), affinity was put at a Ki of 160 nM.

The compound `CS(=O)(=O)c1ccccc1-c1ccc(N2CCCC(NS(=O)(=O)c3ccc(Cl)c(Cl)c3)C2=O)c(F)c1` (stereo not given) registered an inhibition constant Ki of 61 nM.

With `CS(=O)(=O)c1ccccc1-c1ccc(N2CCCC(N(CC(=O)O)S(=O)(=O)c3ccc4cc(Cl)ccc4c3)C2=O)c(F)c1` (stereo not given), the affinity, expressed as Ki, was 1 nM.

The compound `CS(=O)(=O)c1ccccc1-c1ccc(N2CCCC(NS(=O)(=O)c3cccc4cc(Cl)ccc34)C2=O)c(F)c1` (stereo not given) displayed a Ki of 2.2 nM.

Compound `O=C1C(NS(=O)(=O)c2ccc3cc(Cl)ccc3c2)CCCN1c1ccc(N2CCCCC2)cc1F` (stereo not given) came in with a Ki of 16 nM.

As to `CS(=O)(=O)c1ccccc1-c1ccc(N2CCCC(NS(=O)(=O)c3cccc(Cl)c3)C2=O)c(F)c1` (stereo not given), the Ki was determined as 380 nM.

For the compound `COC(=O)C[N+](C)(C)Cc1nccn1-c1ccc(N2CCCC(NS(=O)(=O)c3ccc4cc(Cl)ccc4c3)C2=O)c(F)c1` (stereo not given), the Ki stood at 0.35 nM.

Take `CS(=O)(=O)c1ccccc1-c1ccc(N2CCCC(NS(=O)(=O)Cc3ccccc3)C2=O)c(F)c1` (stereo not given): the Ki came out at 3200 nM.

Turning to `CS(=O)(=O)c1ccccc1-c1ccc(N2CCCC(NS(=O)(=O)c3ccc4ncccc4c3)C2=O)c(F)c1` (stereo not given), the Ki came to 73 nM. Compared with the last compound, the Ki is about 44-fold lower.

For the compound `COc1cccc(S(=O)(=O)NC2CCCN(c3ccc(-c4ccccc4S(C)(=O)=O)cc3F)C2=O)c1` (stereo not given), the Ki is 100 nM.

In turn, `CS(=O)(=O)c1ccccc1-c1ccc(N2CCCC(NS(=O)(=O)c3ccc4onc(N)c4c3)C2=O)c(F)c1` (stereo not given) yielded a Ki of 19 nM.

Regarding `CS(=O)(=O)c1ccccc1-c1ccc(N2CCCC(NS(=O)(=O)c3ccc(N)nc3)C2=O)c(F)c1` (stereo not given), the Ki turned out to be 260 nM. Compared with the last compound, the Ki is about 14-fold higher.

Test system in the next assay: not listed separately
Nature of the assay: Selectivity for human factor 10a over thrombin.
As for `CS(=O)(=O)c1ccccc1-c1ccc(N2CCCC(NS(=O)(=O)c3cnc4ccccc4c3)C2=O)c(F)c1` (stereo not given), the Selectivity ratio is over 1000.

In the case of `CN(C)CCN(C)C(=O)CN(C1CCCN(c2ccc(-n3ccccc3=O)cc2F)C1=O)S(=O)(=O)c1cc2ccc(Cl)nc2s1` (stereo not given), the Selectivity ratio was over 1000.

Consider `COc1ccc(S(=O)(=O)NC2CCCN(c3ccc(-c4ccccc4S(C)(=O)=O)cc3F)C2=O)cc1` (stereo not given), for which the Selectivity ratio is over 1000.

In the case of `CN(C)CCN(C)C(=O)CN(C1CCCN(c2ccc(N3CCCCC3=O)cc2F)C1=O)S(=O)(=O)c1ccc2cc(Cl)ccc2c1` (stereo not given), the Selectivity ratio is over 1000.

Consider `CS(=O)(=O)c1ccccc1-c1ccc(N2CCCC(NS(=O)(=O)c3ccccc3)C2=O)c(F)c1` (stereo not given), for which the Selectivity ratio is over 1000.

For `CN(C)Cc1nccn1-c1ccc(N2CCCC(NS(=O)(=O)c3ccc4cc(Cl)ccc4c3)C2=O)c(F)c1` (stereo not given), the Selectivity ratio was over 1000.

For `CN(C)CCN(C)C(=O)CN(C1CCCN(c2ccc(-n3ccccc3=O)cc2F)C1=O)S(=O)(=O)c1ccc2cc(Cl)ccc2c1` (stereo not given), the Selectivity ratio is over 1000.

Regarding `O=C1C(NS(=O)(=O)c2ccc3cc(Cl)ccc3c2)CCCN1c1ccc(-c2ccncc2)cc1F` (stereo not given), the Selectivity ratio was over 1000.

With `CS(=O)(=O)c1ccccc1-c1ccc(N2CCCC(NS(=O)(=O)c3cccc4ccc(Cl)cc34)C2=O)c(F)c1` (stereo not given), the Selectivity ratio is over 1000.

As for `Cc1c(S(=O)(=O)NC2CCCN(c3ccc(-c4ccccc4S(C)(=O)=O)cc3F)C2=O)sc2ccc(Cl)cc12` (stereo not given), the Selectivity ratio was over 1000.

As to `CS(=O)(=O)c1ccccc1-c1ccc(N2CCCC(NS(=O)(=O)c3ccc(Cl)c(Cl)c3)C2=O)c(F)c1` (stereo not given), the Selectivity ratio is over 1000.

For `CS(=O)(=O)c1ccccc1-c1ccc(N2CCCC(N(CC(=O)O)S(=O)(=O)c3ccc4cc(Cl)ccc4c3)C2=O)c(F)c1` (stereo not given), the Selectivity ratio is over 1000.

Regarding `CS(=O)(=O)c1ccccc1-c1ccc(N2CCCC(NS(=O)(=O)c3cccc4cc(Cl)ccc34)C2=O)c(F)c1` (stereo not given), the Selectivity ratio is over 1000.

Take `O=C1C(NS(=O)(=O)c2ccc3cc(Cl)ccc3c2)CCCN1c1ccc(N2CCCCC2)cc1F` (stereo not given): the Selectivity ratio was over 1000.

As for `CS(=O)(=O)c1ccccc1-c1ccc(N2CCCC(NS(=O)(=O)c3cccc(Cl)c3)C2=O)c(F)c1` (stereo not given), the Selectivity ratio is over 1000.

In the case of `COC(=O)C[N+](C)(C)Cc1nccn1-c1ccc(N2CCCC(NS(=O)(=O)c3ccc4cc(Cl)ccc4c3)C2=O)c(F)c1` (stereo not given), the Selectivity ratio is over 1000.

Turning to `CS(=O)(=O)c1ccccc1-c1ccc(N2CCCC(NS(=O)(=O)Cc3ccccc3)C2=O)c(F)c1` (stereo not given), the Selectivity ratio was over 1000.

For the compound `CS(=O)(=O)c1ccccc1-c1ccc(N2CCCC(NS(=O)(=O)c3ccc4ncccc4c3)C2=O)c(F)c1` (stereo not given), the Selectivity ratio is over 1000.

For the compound `COc1cccc(S(=O)(=O)NC2CCCN(c3ccc(-c4ccccc4S(C)(=O)=O)cc3F)C2=O)c1` (stereo not given), the Selectivity ratio was over 1000.

Turning to `CS(=O)(=O)c1ccccc1-c1ccc(N2CCCC(NS(=O)(=O)c3ccc4onc(N)c4c3)C2=O)c(F)c1` (stereo not given), the Selectivity ratio was over 1000.

Regarding `CS(=O)(=O)c1ccccc1-c1ccc(N2CCCC(NS(=O)(=O)c3ccc(N)nc3)C2=O)c(F)c1` (stereo not given), the Selectivity ratio was over 1000.

Test system in the next assay: not listed separately
Nature of the assay: Selectivity for human factor 10a over trypsin.
In the case of `CS(=O)(=O)c1ccccc1-c1ccc(N2CCCC(NS(=O)(=O)c3cnc4ccccc4c3)C2=O)c(F)c1` (stereo not given), the Selectivity ratio is over 1000.

In the case of `CN(C)CCN(C)C(=O)CN(C1CCCN(c2ccc(-n3ccccc3=O)cc2F)C1=O)S(=O)(=O)c1cc2ccc(Cl)nc2s1` (stereo not given), the Selectivity ratio was over 1000.

Regarding `COc1ccc(S(=O)(=O)NC2CCCN(c3ccc(-c4ccccc4S(C)(=O)=O)cc3F)C2=O)cc1` (stereo not given), the Selectivity ratio is over 1000.

For the compound `CN(C)CCN(C)C(=O)CN(C1CCCN(c2ccc(N3CCCCC3=O)cc2F)C1=O)S(=O)(=O)c1ccc2cc(Cl)ccc2c1` (stereo not given), the Selectivity ratio was over 1000.

Take `CS(=O)(=O)c1ccccc1-c1ccc(N2CCCC(NS(=O)(=O)c3ccccc3)C2=O)c(F)c1` (stereo not given): the Selectivity ratio was over 1000.

Regarding `CN(C)Cc1nccn1-c1ccc(N2CCCC(NS(=O)(=O)c3ccc4cc(Cl)ccc4c3)C2=O)c(F)c1` (stereo not given), the Selectivity ratio is over 1000.

For the compound `CN(C)CCN(C)C(=O)CN(C1CCCN(c2ccc(-n3ccccc3=O)cc2F)C1=O)S(=O)(=O)c1ccc2cc(Cl)ccc2c1` (stereo not given), the Selectivity ratio was over 1000.

For `O=C1C(NS(=O)(=O)c2ccc3cc(Cl)ccc3c2)CCCN1c1ccc(-c2ccncc2)cc1F` (stereo not given), the Selectivity ratio was over 1000.

As to `CS(=O)(=O)c1ccccc1-c1ccc(N2CCCC(NS(=O)(=O)c3cccc4ccc(Cl)cc34)C2=O)c(F)c1` (stereo not given), the Selectivity ratio was over 1000.

With `Cc1c(S(=O)(=O)NC2CCCN(c3ccc(-c4ccccc4S(C)(=O)=O)cc3F)C2=O)sc2ccc(Cl)cc12` (stereo not given), the Selectivity ratio was over 1000.

For `CS(=O)(=O)c1ccccc1-c1ccc(N2CCCC(NS(=O)(=O)c3ccc(Cl)c(Cl)c3)C2=O)c(F)c1` (stereo not given), the Selectivity ratio was over 1000.

As for `CS(=O)(=O)c1ccccc1-c1ccc(N2CCCC(N(CC(=O)O)S(=O)(=O)c3ccc4cc(Cl)ccc4c3)C2=O)c(F)c1` (stereo not given), the Selectivity ratio is over 1000.

As to `CS(=O)(=O)c1ccccc1-c1ccc(N2CCCC(NS(=O)(=O)c3cccc4cc(Cl)ccc34)C2=O)c(F)c1` (stereo not given), the Selectivity ratio is over 1000.

With `O=C1C(NS(=O)(=O)c2ccc3cc(Cl)ccc3c2)CCCN1c1ccc(N2CCCCC2)cc1F` (stereo not given), the Selectivity ratio is over 1000.

`CS(=O)(=O)c1ccccc1-c1ccc(N2CCCC(NS(=O)(=O)c3cccc(Cl)c3)C2=O)c(F)c1` (stereo not given): the Selectivity ratio is over 1000.

Take `COC(=O)C[N+](C)(C)Cc1nccn1-c1ccc(N2CCCC(NS(=O)(=O)c3ccc4cc(Cl)ccc4c3)C2=O)c(F)c1` (stereo not given): the Selectivity ratio is over 1000.

Turning to `CS(=O)(=O)c1ccccc1-c1ccc(N2CCCC(NS(=O)(=O)Cc3ccccc3)C2=O)c(F)c1` (stereo not given), the Selectivity ratio was over 1000.

Turning to `CS(=O)(=O)c1ccccc1-c1ccc(N2CCCC(NS(=O)(=O)c3ccc4ncccc4c3)C2=O)c(F)c1` (stereo not given), the Selectivity ratio is over 1000.

As to `COc1cccc(S(=O)(=O)NC2CCCN(c3ccc(-c4ccccc4S(C)(=O)=O)cc3F)C2=O)c1` (stereo not given), the Selectivity ratio was over 1000.

`CS(=O)(=O)c1ccccc1-c1ccc(N2CCCC(NS(=O)(=O)c3ccc4onc(N)c4c3)C2=O)c(F)c1` (stereo not given): the Selectivity ratio is over 1000.

Turning to `CS(=O)(=O)c1ccccc1-c1ccc(N2CCCC(NS(=O)(=O)c3ccc(N)nc3)C2=O)c(F)c1` (stereo not given), the Selectivity ratio was over 1000.

Another assay deals with Plasma. Briefly: Anticoagulant efficacy in human citreated plasma assessed as concentration required to double prothrombin time. The format is functional.
On to `CN(C)CCN(C)C(=O)CN(C1CCCN(c2ccc(-n3ccccc3=O)cc2F)C1=O)S(=O)(=O)c1cc2ccc(Cl)nc2s1` (stereo not given), for which the PT was 2.1 µM.

`CN(C)CCN(C)C(=O)CN(C1CCCN(c2ccc(N3CCCCC3=O)cc2F)C1=O)S(=O)(=O)c1ccc2cc(Cl)ccc2c1` (stereo not given): the PT was 12 µM.

Turning to `CN(C)Cc1nccn1-c1ccc(N2CCCC(NS(=O)(=O)c3ccc4cc(Cl)ccc4c3)C2=O)c(F)c1` (stereo not given), the PT amounted to 13 µM.

Regarding `CN(C)CCN(C)C(=O)CN(C1CCCN(c2ccc(-n3ccccc3=O)cc2F)C1=O)S(=O)(=O)c1ccc2cc(Cl)ccc2c1` (stereo not given), the PT turned out to be 3.3 µM.

In the case of `CS(=O)(=O)c1ccccc1-c1ccc(N2CCCC(N(CC(=O)O)S(=O)(=O)c3ccc4cc(Cl)ccc4c3)C2=O)c(F)c1` (stereo not given), the PT was 250 µM.

`CS(=O)(=O)c1ccccc1-c1ccc(N2CCCC(NS(=O)(=O)c3cccc4cc(Cl)ccc34)C2=O)c(F)c1` (stereo not given): the PT stood at 102 µM.

In the case of `COC(=O)C[N+](C)(C)Cc1nccn1-c1ccc(N2CCCC(NS(=O)(=O)c3ccc4cc(Cl)ccc4c3)C2=O)c(F)c1` (stereo not given), the PT is 13 µM.
